Measured values published in ChEMBL document CHEMBL4130379, “Design, synthesis and bioevaluation of antitubulin agents carrying diaryl-5,5-fused-heterocycle scaffold” (Eur J Med Chem, 2017).
The source made the active and inactive calls. The calls are words filed in the database; no cut-off is given here.

Experiments:
SGC-7901 [1] = assay: Antiproliferative activity against human SGC7901 cells after 72 hrs by MTT assay; assay type: functional, cell-based; details: SGC-7901, 72 h
Summary of the method: (§1)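 MTT assay on human SGC-7901 gastric adenocarcinoma, A549 lung adenocarcinoma and HT-1080 fibrosarcoma cells. The read-out was the half maximal inhibitory concentration (IC50). SMART and ABI were run in parallel as positive controls.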

A549 = assay: Antiproliferative activity against human A549 cells after 72 hrs by MTT assay; assay type: functional, cell-based; details: A549, 72 h; summary of the method: as §1
HT-1080 = assay: Antiproliferative activity against human HT1080 cells after 72 hrs by MTT assay; assay type: functional, cell-based; details: HT-1080, 72 h; summary of the method: as §1
Homo sapiens = species: Homo sapiens; assay: Induction of cytoplasmic microtubule network disassembly in human SGC7901 cells at 2 times antiproliferative IC50 after 48 hrs by DAPI staining-based immunofluorescence microscopic method; assay type: cell-based
SGC-7901 [2] = assay: Cell cycle arrest in human SGC7901 cells assessed as accumulation at sub-G1 phase at 0.044 uM after 6 to 72 hrs by propidium iodide staining-based flow cytometry; assay type: functional
Summary of the method: (§2)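 Time-course study in SGC-7901 cells treated with test agent. Cell cycle distribution (sub-G1, G0/G1, S, G2/M) and polyploidy were analysed by flow cytometry at successive time points.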

[3] = Inhibition of porcine brain tubulin polymerization preincubated for 1 min followed by GTP addition measured at 1 min intervals for 90 mins by spectrophotometric method
Sus scrofa = species: Sus scrofa; assay: as above
SGC-7901 [4] = assay: Cell cycle arrest in human SGC7901 cells assessed as induction of polyploidy at S phase at 0.044 uM after 24 hrs by propidium iodide staining-based flow cytometry; assay type: functional; summary of the method: as §2
SGC-7901 [5] = assay: Cell cycle arrest in human SGC7901 cells assessed as decrease in cell levels at S phase at 0.044 uM after 6 to 72 hrs by propidium iodide staining-based flow cytometry; assay type: functional; summary of the method: as §2
SGC-7901 [6] = assay: Cell cycle arrest in human SGC7901 cells assessed as decrease in cell levels at G0/G1 phase at 0.044 uM after 6 to 72 hrs by propidium iodide staining-based flow cytometry; assay type: functional; summary of the method: as §2
SGC-7901 [7] = assay: Cell cycle arrest in human SGC7901 cells assessed as accumulation at G2/M phase at 0.044 uM by propidium iodide staining-based flow cytometry; assay type: functional; details: TDE = time-dependent effect; summary of the method: as §2

Row | SMILES | IC50 (SGC-7901 [1]) [µM] | IC50 (A549) [µM] | IC50 (HT-1080) [µM] | further results
1 | COc1ccc(-c2nn3c(-c4ccc5c(c4)OCO5)nnc3s2)cc1N | 0.057 | 0.272 | 0.327 | –
2 | COc1ccc(-c2nn3c(-c4ccc5c(c4)OCO5)nnc3s2)cc1[N+](=O)[O-] | 37.8 | 32.8 | 30.3 | –
3 | COc1ccc(-c2nn3c(-c4ccc(OC)c(OC)c4OC)nnc3s2)cc1[N+](=O)[O-] | 32.5 | 33.8 | 35.1 | –
4 | COc1cccc(-c2nnc3sc(-c4ccc(OC)c([N+](=O)[O-])c4)nn23)c1 | 34.7 | 29.5 | 33 | –
5 | COc1cc(C(=O)c2csc(-c3ccccc3)n2)cc(OC)c1OC | 0.019 | 0.029 | 0.028 | Activity (Homo sapiens): Active
6 | COc1ccc(-c2nn3c(-c4ccc(OC)c(OC)c4OC)nnc3s2)cc1N | 0.062 | 0.082 | 0.073 | –
7 | COc1ccc(-c2cc3[nH]nc(-c4cc(OC)c(OC)c(OC)c4)n3n2)cc1N | 13.8 | 17.4 | 17.8 | –
8 | COc1ccc(-c2nnc3sc(-c4ccc(C)cc4)nn23)c(OC)c1OC | 0.186 | 0.803 | 0.089 | –
9 | COc1ccc(-c2cc3[nH]nc(-c4cc(OC)c(OC)c(OC)c4)n3n2)cc1[N+](=O)[O-] | 48.3 | 58.2 | 35.6 | –
10 | COc1ccc(-c2nn3c(-c4cc(OC)c(OC)c(OC)c4)nnc3s2)cc1N | 0.022 | 0.029 | 0.027 | Activity (SGC-7901 [2]): Active; IC50 [3]: 0.77 µM; inhibition (Sus scrofa): Dose-dependent effect; Activity (SGC-7901 [4]): Active; Activity (SGC-7901 [5]): Active; Activity (SGC-7901 [6]): Active; Activity (SGC-7901 [7]): Tde; Activity (Homo sapiens): Active
11 | Cc1ccc(-c2nn3c(-c4ccc5c(c4)OCO5)nnc3s2)cc1 | 24 | 27.7 | 26.8 | –
12 | COc1cccc(-c2nnc3sc(-c4ccc(OC)c(N)c4)nn23)c1 | 0.059 | 0.12 | 0.088 | –
13 | COc1ccc(-c2nn3c(-c4ccc5c(c4)OCO5)nnc3s2)cc1 | 25.6 | 29.7 | 24.5 | –
14 | COc1cc(-c2n[nH]c3cc(-c4ccc(Cl)cc4)nn23)cc(OC)c1OC | 6.12 | 1.21 | 6.81 | –
15 | COc1cc(-c2n[nH]c3cc(-c4ccc(C)cc4)nn23)cc(OC)c1OC | 33.5 | 29.3 | 51.3 | –
16 | COc1ccc(-c2nn3c(-c4ccc(OC)c(OC)c4OC)nnc3s2)cc1 | 3.75 | 2.29 | 1.88 | –
17 | COc1ccc(-c2nnc3sc(-c4ccc(OC)c([N+](=O)[O-])c4)nn23)cc1 | 22.1 | 26.9 | 27.3 | –
18 | COc1ccc(-c2nn3c(-c4ccc(OC)c(OC)c4)nnc3s2)cc1N | 0.083 | 0.522 | 0.339 | –
19 | COc1ccc(-c2nnc3sc(-c4ccc(OC)c(N)c4)nn23)cc1 | 14.2 | 14.9 | 16.4 | –
20 | COc1cc(C(=O)c2c[nH]c(-c3ccccc3)n2)cc(OC)c1OC | 0.81 | 0.98 | 0.15 | –
21 | COc1ccc(-c2cc3[nH]nc(-c4cc(OC)c(OC)c(OC)c4)n3n2)cc1 | 26.8 | 26.4 | 26.5 | –
22 | COc1ccc(-c2nnc3sc(-c4ccc(OC)c([N+](=O)[O-])c4)nn23)cc1OC | 37.7 | 30.4 | 32.8 | –
23 | COc1ccc(-c2nn3c(-c4cc(OC)c(OC)c(OC)c4)nnc3s2)cc1[N+](=O)[O-] | 23.2 | 26.5 | 30.2 | –
